Screening data as filed in PubChem BioAssay.
In the library only some 3.2% were active in any assay of this set; here they are far more common.
Apaf1 inhib: inhibitors of human Apaf-1 apoptosome, primary screen, biochemical, DEVD-Rh110 fluorescence, uHTS | Apoptotic protease-activating factor 1 (Homo sapiens), O14727 | reconstituted apoptosome caspase-3 activity | inhibition, % at 20 µM | 330,000 compounds, 0.71% hits | AID 489030, 2010; active means inhibition of at least 40% at 20 µM;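 further: plate controls were DMSO wells for no effect and DEVD-CHO caspase inhibitor wells for full effect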
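detection = Rh110 fluorescence intensity | test system = biochemical Apaf-1 apoptosome reconstitution | also added = cytochrome c and DEVD-Rh110 substrate | schedule = 30 min plus 50 min, RT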
MEKK2mut PB1 HTS: MEK5 binding signal on mutant MEKK2 PB1, primary screen, biochemical, multiplex bead flow cytometry, Alexa488-MEK5 | Alexa488-MEK5 binding to MEKK2 mutant | 290,000 compounds, 0.35% hits | percent response, % at 10 µM; in the data active means percent response above about 24%, passing the limit was not always enough
UBC13 polyUb: UBC13 polyubiquitin chain formation inhibitors, primary screen, biochemical, TR-FRET, uHTS; Ubiquitin-conjugating enzyme E2 N (Homo sapiens), P61088; inhibition, % at 20 µM; 330,000 compounds, 0.47% hits; AID 485273, 2010; in the data active means inhibition above about 45%, passing the limit was not always enough; inconclusive means no clear call, values can overlap the other calls
Target sequence (P61088 whole entry, looked up): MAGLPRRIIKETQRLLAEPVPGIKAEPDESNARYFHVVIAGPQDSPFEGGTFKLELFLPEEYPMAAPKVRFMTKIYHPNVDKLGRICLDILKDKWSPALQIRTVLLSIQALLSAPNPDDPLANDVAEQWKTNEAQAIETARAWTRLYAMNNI
MEKK3 PB1 HTS: modulators of MEKK3-MEK5 PB1 binding, primary screen, biochemical, wildtype MEKK3, multiplex bead flow cytometry, Alexa488-MEK5; Mitogen-activated protein kinase kinase kinase 3 (Homo sapiens), Q99759; bead-based flow cytometry, Alexa488-MEK5 binding to MEKK3; actives lie on both sides; 0 = blocked by unlabeled MEK5, 100 = vehicle; binding response (% of control), % at 10 µM; 290,000 compounds, 1.4% hits;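 active means binding response more than 3 SD above or below the average of its plate-row segment, actives on both sides; inconclusive means wells at one plate position flagged as instrument error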;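 further: Alexa488 bead fluorescence after subtracting the streptavidin-only scavenger bead signal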
DSG3 Ab inh: inhibitors of pemphigus antibody binding to DSG3, primary screen, biochemical, bead-based, flow cytometry, scFv-GFP | Desmoglein-3 (Homo sapiens), P32926 | binding (percent of control), % at 10 µM | DSG3-coupled beads, scFv-anti-DSG3-GFP binding; stronger effect = lower value | 310,000 compounds, 0.48% hits | AID 588358, 2011;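 active means binding more than 3 SD below its plate's average and above zero; inconclusive means below that plate limit but binding exactly zero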
MEKK2 WT-MEK5: modulators of MEK5 binding to wildtype MEKK2, primary screen, biochemical, multiplex bead flow cytometry, Alexa488-MEK5; Mitogen-activated protein kinase kinase kinase 2 (Homo sapiens), Q9Y2U5; Alexa488-MEK5 binding to MEKK2 WT; actives lie on both sides; binding response (% of control), % at 10 µM; 290,000 compounds, 1.1% hits; in the data active means binding response below about 67% or above about 130%; inconclusive means no clear call, values can overlap the other calls; inactive means in between
MEKK2wt confirm: modulators of MEK5 binding to wildtype MEKK2, confirmation, biochemical, single concentration, multiplex bead flow cytometry; shares compounds with MEKK3 PB1 HTS; Alexa488-MEK5 binding to MEKK2 WT; actives lie on both sides; binding response (% of control), % at 10 µM; 5,900 compounds, 2.4% hits; AID 1892, 2009; in the data active means binding response below about 16% or above about 210%; inactive means in between
MEKK2mut-MEK5: mutant MEKK2 PB1-MEK5 binding signal retest – biochemical, single concentration, multiplex bead flow cytometry, confirmation | shares compounds with MEKK3 PB1 HTS | Alexa488-MEK5 binding to MEKK2 mutant | percent response, % at 10 µM | 5,900 compounds, 2% hits; in the data active means percent response mostly above about 71%, no sharp cut-off; inactive means mostly below about 38%;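 further: higher means compound restores mutant binding toward wildtype level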
MEKK3 confirm: MEKK3 wild-type PB1 binding to MEK5, inhibitors, confirmation, biochemical, bead multiplex flow cytometry, single concentration, wildtype | AID 1894, 2009 | 5,900 compounds, 1.8% hits | binding response (% of control), % at 10 µM | Alexa488-MEK5 binding to MEKK3; stronger effect = lower value | shares compounds with MEKK3 PB1 HTS;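 active means binding response below 72% of control, or above a set upper limit, though filed actives all read lower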;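 further: 100% = DMSO only wells and 0% = binding blocked by excess unlabeled MEK5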
Casp3 UBC13 ctr: CASP3 inhibitor validation, counterassay for project on UBE2N polyubiquitination blockers, biochemical, one dose. shares compounds with UBC13 polyUb. Recombinant caspase-3, Caspase-Glo 3/7 luminescence, 60 min. inhibition, % at 20 µM. 1,400 compounds, 4% hits. AID 488856, 2010;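 active means mean inhibition across replicates above about 26%, limit read from the data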;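 further: plate controls were DMSO with caspase-3 for no effect and DMSO wells lacking enzyme for full effect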
Target sequence (P42574 whole entry, looked up): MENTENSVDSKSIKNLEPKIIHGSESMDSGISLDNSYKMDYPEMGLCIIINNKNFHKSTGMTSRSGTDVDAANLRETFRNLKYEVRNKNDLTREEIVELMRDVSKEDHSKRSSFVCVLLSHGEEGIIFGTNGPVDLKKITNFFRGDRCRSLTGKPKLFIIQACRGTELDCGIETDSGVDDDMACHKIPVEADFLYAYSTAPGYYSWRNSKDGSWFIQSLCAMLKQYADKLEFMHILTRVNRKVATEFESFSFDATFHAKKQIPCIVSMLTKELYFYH
UBC13 conf: UBC13 polyubiquitination inhibitors, single-point retest, confirmation, biochemical, TR-FRET, single concentration. 1,400 compounds, 68% hits. inhibition, % at 10 µM. shares compounds with UBC13 polyUb; in the data active means inhibition above about 45%; inconclusive means no clear call, values can overlap the other calls
An asterisk follows results filed as active; [ ] = another dose, or the depositor's remark.

For CCc1ccc(N(CC(=O)NC(C)C)C(=O)CCC(=O)Nc2nccs2)cc1 the results were Apaf1 inhib 7, MEKK2mut PB1 HTS -2, UBC13 polyUb -4, MEKK3 PB1 HTS 100, DSG3 Ab inh 99 and MEKK2 WT-MEK5 101.
For CC[C@]12c3[nH]c4cc(CCC(=O)N(C)C)ccc4c3CCN1C(=O)[C@@H](CC(=O)NCC13CC4CC(CC(C4)C1)C3)C[C@@H]2C(=O)N1CCN(C(=O)c2ccco2)CC1 the results were Apaf1 inhib 29 and DSG3 Ab inh 95.
For O=C1c2cccc3cccc(c23)C(=O)N1CCN1CCN(CC(O)COc2ccc3ccccc3c2)CC1 (stereo unspecified) the results were Apaf1 inhib 18, MEKK2mut PB1 HTS 5, UBC13 polyUb 105*, MEKK3 PB1 HTS 111, DSG3 Ab inh 102, MEKK2 WT-MEK5 149*, MEKK2wt confirm 178, MEKK2mut-MEK5 43, MEKK3 confirm 105, Casp3 UBC13 ctr -2 and UBC13 conf 112*.
For O=C(CN(C1CCCCC1)S(=O)(=O)c1ccccc1)N1CCCC1 the results were Apaf1 inhib 11, MEKK2mut PB1 HTS 8, UBC13 polyUb -2, MEKK3 PB1 HTS 109, DSG3 Ab inh 102 and MEKK2 WT-MEK5 110.
For C#CCOCCOCCOCCNc1nc(N2CCN(C(=O)[C@H]([C@@H](C)CC)n3cc([C@@H](N)CO)nn3)CC2)nc(N2CCN(C(=O)[C@H](Cc3cc4ccccc4[nH]3)n3cc([C@@H](N)C(C)CC)nn3)CC2)n1 (stereo partly specified) the results were Apaf1 inhib 48*, MEKK2mut PB1 HTS 56*, UBC13 polyUb 60*, MEKK3 PB1 HTS 107, MEKK2 WT-MEK5 181*, MEKK2wt confirm 175, MEKK2mut-MEK5 87*, MEKK3 confirm 104, Casp3 UBC13 ctr 8 and UBC13 conf 46*.
Screening CN(C)CCCN(C(=O)c1ccc(C(=O)c2ccccc2)cc1)c1nc2cc3c(cc2s1)OCCO3 returned Apaf1 inhib 17, MEKK2mut PB1 HTS 27*, UBC13 polyUb 92*, MEKK3 PB1 HTS 107, DSG3 Ab inh 122, MEKK2 WT-MEK5 166*, MEKK2wt confirm 155, MEKK2mut-MEK5 23, MEKK3 confirm 107, Casp3 UBC13 ctr 5 and UBC13 conf 112*.
For CC(=O)Nc1sc(N/N=C/c2ccc(C)cc2)nc1-c1ccc(C)cc1 the results were Apaf1 inhib 14, MEKK2mut PB1 HTS 2, UBC13 polyUb -16, MEKK3 PB1 HTS 98 and MEKK2 WT-MEK5 101.
`NC(N)=N/N=C/c1ccc2cccc(OCc3ccccc3)c2n1` gave Apaf1 inhib 4, MEKK2mut PB1 HTS 31, UBC13 polyUb 50*, MEKK3 PB1 HTS 104, DSG3 Ab inh 117, MEKK2 WT-MEK5 148*, MEKK2wt confirm 2.0*[inhibitor], MEKK2mut-MEK5 -47, MEKK3 confirm 2.0*, Casp3 UBC13 ctr -1 and UBC13 conf 41.
CN(C)CCNC(=O)c1cc2c(s1)-c1ccc(Cl)cc1SC2 was read as Apaf1 inhib 30, MEKK2mut PB1 HTS 40*, UBC13 polyUb 62*, MEKK3 PB1 HTS 110, DSG3 Ab inh 101, MEKK2 WT-MEK5 181*, MEKK2wt confirm 152, MEKK2mut-MEK5 27, MEKK3 confirm 106, Casp3 UBC13 ctr -2 and UBC13 conf 73*.
For O=C(Nc1ccc(Cl)c(C(F)(F)F)c1)NC1CC2CCCC(C1)N2Cc1ccccc1 (stereo unspecified) the results were Apaf1 inhib 22, MEKK2mut PB1 HTS 7, UBC13 polyUb 46*, MEKK3 PB1 HTS 106, MEKK2 WT-MEK5 215*, MEKK2wt confirm 171, MEKK2mut-MEK5 33, MEKK3 confirm 106, Casp3 UBC13 ctr -5 and UBC13 conf 63*.
`CCN(CCCNC(=O)c1cc2c(-c3cccc(OC)c3)nn(C)c2s1)Cc1ccccc1` gave Apaf1 inhib 7, MEKK2mut PB1 HTS 31*, UBC13 polyUb 49*, MEKK3 PB1 HTS 108, DSG3 Ab inh 140, MEKK2 WT-MEK5 149*, MEKK2wt confirm 166, MEKK2mut-MEK5 50, MEKK3 confirm 107, Casp3 UBC13 ctr -5 and UBC13 conf 47*.
Screening CC1=CC(C)(C)N(C(=O)c2ccccc2)c2ccccc21 returned Apaf1 inhib 16, MEKK2mut PB1 HTS -1, UBC13 polyUb 3, MEKK3 PB1 HTS 103, DSG3 Ab inh 98 and MEKK2 WT-MEK5 97.
Cc1ccc(C)c(NC(=O)Cn2nc(-c3ccccc3)nc2-c2ccccc2)c1 was read as Apaf1 inhib 3, MEKK2mut PB1 HTS 0, UBC13 polyUb -3, MEKK3 PB1 HTS 100 and MEKK2 WT-MEK5 98.
`CCOc1ccc(C(=O)Nc2ccccc2CC)cc1[N+](=O)[O-]` gave Apaf1 inhib 7, MEKK2mut PB1 HTS -2, UBC13 polyUb 2, MEKK3 PB1 HTS 50*[inhibitor], DSG3 Ab inh 104, MEKK2 WT-MEK5 87, MEKK2wt confirm 94, MEKK2mut-MEK5 -26 and MEKK3 confirm 89.
Screening Nc1nc(N)nc(-c2ccccc2)n1 returned Apaf1 inhib -3, MEKK2mut PB1 HTS -1, UBC13 polyUb 9, MEKK3 PB1 HTS 100, DSG3 Ab inh 107 and MEKK2 WT-MEK5 100.
